Shown are actives, neighbours in structure and some others; about 2.3% of the full set was active somewhere.
JNK3 inh: blocks human JNK3 kinase activity; purified JNK3 kinase activity, HTS; AID 746; P53779; inhibition, % at 8 µM; 60,000 tested, 0.61% active; in the data active = inhibition above about 17%;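 also: 0% = DMSO and 100% = reference inhibitor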
MT1-MMP txn act: MT1-MMP promoter transcription activation. HT1080 MT1-MMP promoter luciferase reporter, luminescence, overnight; active compounds read high. activation factor at 10 µM. 86,000 tested, 0.16% active. AID 750;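 active = activation factor of at least 2 for MT1-MMP transcription at 10 µM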
SF1 activator: activates the human nuclear receptor SF-1; Q13285; activation, % at 10 µM; 65,000 tested, 1.9% active; AID 522; CHO-K1 Gal4-SF-1 LBD luciferase reporter; % increase over DMSO SF-1-specific signal;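 active = activation above the mean activation of all tested compounds plus 3 SD, cut at about 50% in these data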
Target sequence (Q13285 whole entry, looked up, the tested form may be a part): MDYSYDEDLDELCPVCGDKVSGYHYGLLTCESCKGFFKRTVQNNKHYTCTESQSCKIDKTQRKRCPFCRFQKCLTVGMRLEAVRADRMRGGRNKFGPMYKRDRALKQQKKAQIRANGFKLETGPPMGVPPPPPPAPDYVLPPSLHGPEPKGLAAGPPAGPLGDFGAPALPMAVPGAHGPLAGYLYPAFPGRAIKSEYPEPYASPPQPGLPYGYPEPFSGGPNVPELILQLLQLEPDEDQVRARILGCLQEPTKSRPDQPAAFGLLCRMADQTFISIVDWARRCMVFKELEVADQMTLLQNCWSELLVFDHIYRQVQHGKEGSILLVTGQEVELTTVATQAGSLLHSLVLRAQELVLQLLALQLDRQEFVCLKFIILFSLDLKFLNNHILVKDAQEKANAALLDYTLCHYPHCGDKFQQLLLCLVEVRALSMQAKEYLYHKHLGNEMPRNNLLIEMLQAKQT
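Material: Gal4–SF-1 LBD one-hybrid luciferase reporter in CHO-K1 cells | Amount: 4,000 cells per well | Compound dosing: 10 µM single point, 1% DMSO | Schedule: 20 h compound treatment, 37 °C | Measured by: SteadyLite luciferase luminescence | Evaluation: Percent activation versus DMSO | Control set: DMSO-treated SF-1-transfected cells as negative, DMSO-treated mock-transfected cells lacking SF-1 as background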
RORA act: activators of human nuclear receptor RORA | CHO-K1 Gal4-RORA LBD luciferase reporter, luminescence; percent increase over mock-subtracted basal signal | AID 560 | activation, % at 10 µM | 65,000 tested, 1.5% active;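 active = activation above the mean of all tested compounds plus 3 SD, cut at about 49% in these data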;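 also: 0% = DMSO-treated RORA cells and 100% = added signal equal to DMSO minus mock-transfected cells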
* hit, by the source's call.

Results for CC(=O)Nc1nc(COc2ccccc2)cs1 ?
JNK3 inh: -3; MT1-MMP txn act: 1.3; SF1 activator: 38; RORA act: 51*

What do the screens show for `Cc1ccc2nc(-c3cccc(S(=O)(=O)N(C)C)c3)cn2c1`?
JNK3 inh: -3; MT1-MMP txn act: 1.5; SF1 activator: 52*; RORA act: 56*

How did c1ccc2c(c1)CCN2CCN1CCc2ccccc21 do in these assays?
JNK3 inh: 1; MT1-MMP txn act: 1.2; SF1 activator: 24; RORA act: 15

What do the screens show for `N#Cc1cc2ccccc2nc1SCc1ccccn1`?
JNK3 inh: -10; MT1-MMP txn act: 1.7; SF1 activator: 67*; RORA act: 71*

Results for CCOC(=O)CSc1nc(-c2ccncc2)ccc1C#N ?
JNK3 inh: 3; MT1-MMP txn act: 1.1; SF1 activator: 80*; RORA act: 16

Results for CCOc1ccc(C(=O)Nc2ccc3c(c2)OCCO3)cc1OC ?
JNK3 inh: -3; MT1-MMP txn act: 1.5; SF1 activator: 56*; RORA act: 34

Results for c1cnc2c(SCc3ccc(-c4nnco4)cc3)cccc2c1 ?
JNK3 inh: 4; MT1-MMP txn act: 1.5; SF1 activator: 62*; RORA act: 31

What do the screens show for `CCOc1ccc(OCC)c(NC(=O)CSc2nc3c(c(=O)n(C)c(=O)n3C)n2C)c1`?
JNK3 inh: 4; MT1-MMP txn act: 1.2; SF1 activator: 6; RORA act: 4

What do the screens show for `Nc1cc(C(=O)N2CCCC2)cc(C(=O)N2CCCC2)c1`?
JNK3 inh: -4; MT1-MMP txn act: 1.1; SF1 activator: 10; RORA act: -9

How did O=C(Nc1ccc2c(c1)OCCO2)c1ccc(S(=O)(=O)N2CCCCC2)cc1 do in these assays?
JNK3 inh: -3; MT1-MMP txn act: 1.6; SF1 activator: 14; RORA act: 17

Results for CCn1cc(Br)c(C(=O)NC(C)c2ccccc2)n1 (stereo not drawn) ?
JNK3 inh: 1; MT1-MMP txn act: 1.1; SF1 activator: -7; RORA act: -1

Results for CCCNC(=O)c1cc(-c2ccc(Br)cc2)on1 ?
JNK3 inh: 9; MT1-MMP txn act: 1.5; SF1 activator: 58*; RORA act: 37

What do the screens show for `CCOC(=O)c1cc2cc(OC)ccc2[nH]1`?
JNK3 inh: -9; MT1-MMP txn act: 1.5; SF1 activator: 73*; RORA act: 12

How did COc1cc(NS(=O)(=O)c2ccc3c(c2)n(C)c(=O)n3C)cc(OC)c1 do in these assays?
MT1-MMP txn act: 1

How did O=C(Nc1cccnc1)c1cccnc1 do in these assays?
JNK3 inh: -6; MT1-MMP txn act: 1; SF1 activator: 10; RORA act: -18

What do the screens show for `Cc1ccc(-c2nnn(CC(=O)N(Cc3ccccc3F)C(C(=O)NC3CCCC3)c3ccncc3)n2)o1` (stereo not drawn)?
MT1-MMP txn act: 1

Results for CC(Sc1nc2ccccc2[nH]1)C(=O)O (stereo not drawn) ?
MT1-MMP txn act: 1.1

How did Cc1ccc(Cc2nnc3n(-c4ccccc4)nc(C(=O)c4ccccc4)n3c2=O)cc1 do in these assays?
MT1-MMP txn act: 1.1

Results for C=CCn1c(C)cc(C(=O)CSc2nc3ccccc3c(=O)[nH]2)c1C ?
JNK3 inh: -1; MT1-MMP txn act: 1.8; SF1 activator: 112*; RORA act: -37

What do the screens show for `O=C(NCc1ccccc1Cl)c1cnc2n(c1=O)CCS2`?
JNK3 inh: -4; MT1-MMP txn act: 1.1; SF1 activator: -4; RORA act: 6

Results for CCCNS(=O)(=O)c1ccc(NC(=O)c2ccccn2)cc1 ?
JNK3 inh: -13; MT1-MMP txn act: 0.7; SF1 activator: 36; RORA act: 19

Results for CS(=O)(=O)N1CCN(c2ccc(NC(=O)c3ccc(Br)o3)cc2)CC1 ?
JNK3 inh: -15; MT1-MMP txn act: 1.3; SF1 activator: 56*; RORA act: 17

Results for O=C(Nc1ccc2c(c1)oc1ccccc12)N1CCOCC1 ?
JNK3 inh: 6; MT1-MMP txn act: 1.6; SF1 activator: 52*; RORA act: 27

How did Cc1cccc(NC(=O)c2cnc3sccn3c2=O)c1 do in these assays?
JNK3 inh: -2; MT1-MMP txn act: 0.9; SF1 activator: -2; RORA act: 24

What do the screens show for `CCCCN(CC)CCCNC(=O)c1cc2c(=O)n(C)c3ccccc3c2n1C`?
JNK3 inh: 0; MT1-MMP txn act: 1.2; SF1 activator: 15; RORA act: 8

Results for Cc1ccc(C(=O)OCc2cn3ccccc3n2)cc1 ?
JNK3 inh: 14; MT1-MMP txn act: 1.4; SF1 activator: 9; RORA act: 11

What do the screens show for `CCc1c2c(nc3ccc(N(C)C)cc13)-c1cccc(=O)n1C2`?
MT1-MMP txn act: 1

Screening data: PubChem BioAssay, several laboratories
